Measured values taken from the RNAGym collection of RNA variant scans (doi:10.1126/science.aae0568).
Variants at the floor of the assay were thinned out.

B1: tRNA (parent)
chain: GUUCCGUUGGCGUAAUGGUAACGCGUCUCCCUCCUAAGGAGAAGACUGCGGGUUCGAGUCCCGUACGGAACG

Variants of: B1
Assay: yeast fitness relative to wild type (ratio to wild type); higher = fitter; tRNA-Arg(CCU), competitive growth, 37 C, YPD
Summary of the method: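 Changes in genotype frequencies gave Darwinian fitness relative to wild type. Frequencies were read by 100-nucleotide paired-end sequencing of gene amplicons before and after pooled Saccharomyces cerevisiae strains, carrying tRNA-Arg(CCU) gene variants at the native locus, were competed in YPD at 37°C for 24 hours in six replicates. A genotype was kept only with ≥ 100 starting reads, and estimates < 0.5 were set to 0.5.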

| Variant | yeast fitness |
| --- | --- |
| C22U A40G G63C G67C A69U | ≤ 0.5 |
| C22U G44C G63A | ≤ 0.5 |
| C22U C24G A36C A70C | ≤ 0.5 |
| C22U A40C C66U | 0.523 |
| C22G G58C | 0.971 |
| C22U C29A A65U | ≤ 0.5 |
| C22U C31G U53A | ≤ 0.5 |
| C22G G67C | 0.97 |
| C22U G50A G56A | 0.793 |
| C22U C55G A70C | 0.558 |
| C22U C46A | 0.975 |
| C22U C46U | 0.995 |
| C22U C46G | 0.835 |
| C22U C24G U28A A45C G51A A57C C61U | ≤ 0.5 |
| C22U A36U C49U G58C | 0.575 |
| C22G G48C | 0.811 |
| C22U C24A C27U A43C | ≤ 0.5 |
| C22U C29G C33U C61U A69C | ≤ 0.5 |
| C22G U26C C33U A37U A40C G63C | ≤ 0.5 |
| C22G G51C G58A | ≤ 0.5 |
| C22U G41A A69C | ≤ 0.5 |

| Variant | yeast fitness |
| --- | --- |
| C22U A37G | 0.662 |
| C22U C33G G41C | ≤ 0.5 |
| C22U A45G G58C | 0.608 |
| C22U G23C C55U C60G A70C | ≤ 0.5 |
| C22U G41A | 0.706 |
| C22U C24G A65U | ≤ 0.5 |
| C22U C30A U64A | 0.574 |
| C22U U26A C49U A65U | ≤ 0.5 |
| C22U C46G C55A | ≤ 0.5 |
| C22U C31G G38A U47A C62U | ≤ 0.5 |
| C22U G58C | 0.883 |
| C22U G58A | 0.926 |
| C22U C31A C60G | ≤ 0.5 |
| C22U C31A C60U | ≤ 0.5 |
| C22G U28A C31G C55A G68C | 0.539 |
| C22U C46A C66U | ≤ 0.5 |
| C22U C34G G48C | ≤ 0.5 |
| C22U C46G C49A G56A C60A A70C | 0.534 |
| C22U C46U G51C | ≤ 0.5 |
| C22U C49A | 0.682 |
| C22U A37C G44A G63C | ≤ 0.5 |

| Variant | yeast fitness |
| --- | --- |
| C22U U28C C29G C33A | ≤ 0.5 |
| C22U G23A C61A | 0.58 |
| C22U C46G C49A U54C G56A C60A A70C | ≤ 0.5 |
| C22G G68U | 0.865 |
| C22G G68C | 0.696 |
| C22U C27U G51A A57U C61G | ≤ 0.5 |
| C22G G58C C61U | 0.616 |
| C22U G52A C60G | 0.503 |
| C22U C24U U35A A42C A57C | 0.638 |
| C22U C30U C55G | ≤ 0.5 |
| C22U C62A | 0.856 |
| C22U C62U | 0.867 |
| C22U C62G | 0.778 |
| C22G G50U A57G | ≤ 0.5 |
| C22U C66U A69U | 0.6 |
| C22U A43G A57U | 0.59 |
| C22U C33U A69C | 0.522 |
| C22U G25A C33U A42C | ≤ 0.5 |
| C22U A42G A45C | ≤ 0.5 |
| C22U C34G A36U U47C A65C | ≤ 0.5 |
| C22U A36C C49U A65G | 0.528 |

| Variant | yeast fitness |
| --- | --- |
| C22G U47C G50A | ≤ 0.5 |
| C22U A37U G50C | 0.634 |
| C22U C31G C60G | ≤ 0.5 |
| C22U C27U A57G | 0.53 |
| C22U G38A C55U G68C | ≤ 0.5 |
| C22U G25A G48C A57G | ≤ 0.5 |
| C22U A40U A65U | ≤ 0.5 |
| C22U C24U C60G | ≤ 0.5 |
| C22U C66A | 0.716 |
| C22U C66U | 0.762 |
| C22U C30A C31U | ≤ 0.5 |
| C22U C24A G56A A70U | ≤ 0.5 |
| C22U C27U C33A | ≤ 0.5 |
| C22U C24A C29A A36C | ≤ 0.5 |
| C22G G63A | 0.891 |
| C22U G56A | 0.734 |
| C22U G63A A70C | 0.508 |
| C22G U47A | 0.754 |
| C22G U47G | 0.597 |
| C22G U47C | 0.89 |
